Experimental data as given in ChEMBL document CHEMBL4406880, “Design, synthesis, and bioactivity of dihydropyrimidine derivatives as kinesin spindle protein inhibitors” (Bioorg Med Chem, 2019).

Key:
Assay type in all cases: functional
PC-3 = assay: Growth inhibition of human PC3 cells assessed as growth percentage at 10 uM incubated for 48 hrs by sulforhodamine B assay relative to control; settings: PC-3, 48 h, read-out: Activity
In short: (§1)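 NCI-60 single-dose screen. Cells were grown in RPMI 1640 with 5% FBS and 2 mM L-glutamine and plated at 5,000–40,000 cells/well. After an overnight preincubation at 37 °C in 5% CO2, compound was added at a final 10 µM from a DMSO stock, with DMSO/PBS controls. After 48 h, cells were TCA-fixed and stained with 0.4% SRB, and absorbance was read at 515 nm. Growth is given as a percentage of untreated control.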

MCF7 = assay: Growth inhibition of human MCF7 cells assessed as growth percentage at 10 uM incubated for 48 hrs by sulforhodamine B assay relative to control; settings: MCF7, 48 h, read-out: Activity
In short: (§2)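 NCI-60 one-dose screen. Cells in RPMI 1640 with 5% FBS and 2 mM L-glutamine, seeded at 5,000–40,000 cells/well according to doubling time, and preincubated overnight at 37 °C, 5% CO2. A time-zero plate was TCA-fixed at drug addition. Compound from DMSO stock, final 10 µM, 48 h; DMSO vehicle controls. Fixation with TCA, 10% final (16% for suspension cells). SRB stain, Tris solubilization, A515. Result given as % growth versus untreated cells.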

HT-29 = assay: Growth inhibition of human HT-29 cells assessed as growth percentage at 10 uM incubated for 48 hrs by sulforhodamine B assay relative to control; settings: HT-29, 48 h, read-out: Activity; in short: as §2
IGROV-1 = assay: Growth inhibition of human IGROV1 cells assessed as growth percentage at 10 uM incubated for 48 hrs by sulforhodamine B assay relative to control; settings: IGROV-1, 48 h, read-out: Activity; in short: as §2
CCRF-CEM = assay: Growth inhibition of human CCRF-CEM cells assessed as growth percentage at 10 uM incubated for 48 hrs by sulforhodamine B assay relative to control; settings: read-out: Activity
In short: (§3)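 NCI-60 one-dose screen: cells in RPMI 1640 with 5% FBS and 2 mM L-glutamine, plated at 5,000–40,000 cells/well and preincubated 24 h at 37 °C, 5% CO2. Compound is added from a DMSO stock to a final 10 µM and incubated 48 h. Cells are TCA-fixed and stained with sulforhodamine B, read at 515 nm. Output is % growth versus untreated control, with a time-zero plate.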

A549 = assay: Growth inhibition of human A549/ATCC cells assessed as growth percentage at 10 uM incubated for 48 hrs by sulforhodamine B assay relative to control; settings: A549, 48 h, read-out: Activity; in short: as §3
HCT-116 = assay: Growth inhibition of human HCT116 cells assessed as growth percentage at 10 uM incubated for 48 hrs by sulforhodamine B assay relative to control; settings: HCT-116, 48 h, read-out: Activity; in short: as §3
TK-10 = assay: Growth inhibition of human TK10 cells assessed as growth percentage at 10 uM incubated for 48 hrs by sulforhodamine B assay relative to control; settings: TK-10, 48 h, read-out: Activity; in short: as §1
SF-539 = assay: Growth inhibition of human SF539 cells assessed as growth percentage at 10 uM incubated for 48 hrs by sulforhodamine B assay relative to control; settings: SF-539, 48 h, read-out: Activity; in short: as §1
CAKI-1 = assay: Growth inhibition of human Caki1 cells assessed as growth percentage at 10 uM incubated for 48 hrs by sulforhodamine B assay relative to control; settings: CAKI-1, 48 h, read-out: Activity; in short: as §3
SK-MEL-5 = assay: Growth inhibition of human SK-MEL-5 cells assessed as growth percentage at 10 uM incubated for 48 hrs by sulforhodamine B assay relative to control; settings: SK-MEL-5, 48 h, read-out: Activity; in short: as §1
U-251 = assay: Growth inhibition of human U251 cells assessed as growth percentage at 10 uM incubated for 48 hrs by sulforhodamine B assay relative to control; settings: U-251, 48 h, read-out: Activity; in short: as §1
SW-620 = assay: Growth inhibition of human SW620 cells assessed as growth percentage at 10 uM incubated for 48 hrs by sulforhodamine B assay relative to control; settings: SW-620, 48 h, read-out: Activity; in short: as §1
MOLT-4 = assay: Growth inhibition of human MOLT4 cells assessed as growth percentage at 10 uM incubated for 48 hrs by sulforhodamine B assay relative to control; settings: MOLT-4, 48 h, read-out: Activity; in short: as §2
COLO 205 = assay: Growth inhibition of human COLO205 cells assessed as growth percentage at 10 uM incubated for 48 hrs by sulforhodamine B assay relative to control; settings: COLO 205, 48 h, read-out: Activity; in short: as §3
M14 = assay: Growth inhibition of human M14 cells assessed as growth percentage at 10 uM incubated for 48 hrs by sulforhodamine B assay relative to control; settings: M14, 48 h, read-out: Activity; in short: as §2
K562 = assay: Growth inhibition of human K562 cells assessed as growth percentage at 10 uM incubated for 48 hrs by sulforhodamine B assay relative to control; settings: K562, 48 h, read-out: Activity; in short: as §2
UO-31 = assay: Growth inhibition of human UO31 cells assessed as growth percentage at 10 uM incubated for 48 hrs by sulforhodamine B assay relative to control; settings: UO-31, 48 h, read-out: Activity; in short: as §1
Hs-578T = assay: Growth inhibition of human Hs 578T cells assessed as growth percentage at 10 uM incubated for 48 hrs by sulforhodamine B assay relative to control; settings: read-out: Activity; in short: as §2
NCI-H226 = assay: Growth inhibition of human NCI-H226 cells assessed as growth percentage at 10 uM incubated for 48 hrs by sulforhodamine B assay relative to control; settings: NCI-H226, 48 h, read-out: Activity; in short: as §2
MDA-MB-468 = assay: Growth inhibition of human MDA-MB-468 cells assessed as growth percentage at 10 uM incubated for 48 hrs by sulforhodamine B assay relative to control; settings: MDA-MB-468, 48 h, read-out: Activity; in short: as §2
HL-60(TB) = assay: Growth inhibition of human HL-60(TB) cells assessed as growth percentage at 10 uM incubated for 48 hrs by sulforhodamine B assay relative to control; settings: HL-60, 48 h, read-out: Activity
In short: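 NCI-60 single-dose screen. Cells in RPMI 1640 with 5% FBS and 2 mM L-glutamine are plated at 5,000–40,000 cells/well and preincubated overnight at 37 °C, 5% CO2. Compound is added from a DMSO stock at 10 µM final for 48 h. Cells are TCA-fixed (suspension cells 16% final) and stained with SRB. Absorbance is read at 515 nm, and percentage growth is calculated against untreated controls with a time-zero plate.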

SNB-75 = assay: Growth inhibition of human SNB75 cells assessed as growth percentage at 10 uM incubated for 48 hrs by sulforhodamine B assay relative to control; settings: SNB-75, 48 h, read-out: Activity; in short: as §1
MDA-MB-435 = assay: Growth inhibition of human MDA-MB-435 cells assessed as growth percentage at 10 uM incubated for 48 hrs by sulforhodamine B assay relative to control; settings: MDA-MB-435, 48 h, read-out: Activity; in short: as §2

Row | Structure (SMILES) | growth at 10 µM (PC-3) [%] | growth at 10 µM (MCF7) [%] | growth at 10 µM (HT-29) [%] | growth at 10 µM (IGROV-1) [%] | growth at 10 µM (A549) [%] | growth at 10 µM (HCT-116) [%] | growth at 10 µM (TK-10) [%] | growth at 10 µM (SF-539) [%] | growth at 10 µM (CAKI-1) [%] | growth at 10 µM (SK-MEL-5) [%] | growth at 10 µM (U-251) [%] | growth at 10 µM (SW-620) [%] | growth at 10 µM (MOLT-4) [%] | growth at 10 µM (COLO 205) [%] | growth at 10 µM (M14) [%] | growth at 10 µM (K562) [%] | growth at 10 µM (UO-31) [%] | growth at 10 µM (Hs-578T) [%] | growth at 10 µM (NCI-H226) [%] | growth at 10 µM (HL-60(TB)) [%] | other results
1 | CC1=C(C(=O)OCc2ccccc2)C(c2ccc3c(c2)OCO3)n2c(nc3ccccc32)N1 (racemic) | 35 to 41.1 | 9 to 20.6 | 7 to 14.4 | 36 to 41.4 | 34 to 47.1 | 18.8 to 25 | 64 to 65.6 | 9.94 to 21 | 24 to 34.3 | 25.5 to 28 | 31 to 36.3 | 17.6 to 19 | 37.1 to 41 | 37.2 to 43 | 28.1 to 35 | 13.8 to 25 | 28 to 51.1 | 0.75 to 14 | 58 to 58.2 | – | growth at 10 µM (CCRF-CEM): 24.9 to 31%
2 | COCCOC(=O)C1=C(C)NC(=S)N(C(C)=O)C1c1ccc2c(c1)OCO2 (racemic) | 97.8 | 102 | 106 | 106 | 99.2 | 103 | 102 | 97.6 | 97.4 | 104 | 94.8 | 100 | 103 | 100 | 96.1 | 94.3 | 82 | 93.7 | 96.6 | 97.8 | growth at 10 µM (MDA-MB-468): 105%; growth at 10 µM (SNB-75): 83%; growth at 10 µM (MDA-MB-435): 103%
3 | COCCOC(=O)C1=C(C)NC(=S)NC1c1ccc2c(c1)OCO2 (racemic) | 95.7 | 89.6 | 96.7 | 105 | 101 | 103 | 104 | 99.2 | 99.8 | 97.6 | 104 | 106 | 96.9 | 117 | 104 | 91.8 | 87.8 | 104 | 90.2 | 92.1 | growth at 10 µM (CCRF-CEM): 104%; growth at 10 µM (MDA-MB-435): 104%
4 | CC(=O)N1C(=S)NC(C)=C(C(=O)OCC(C)C)C1c1ccc2c(c1)OCO2 (racemic) | 81.2 | 104 | 104 | 112 | 95.9 | 93.5 | 95.4 | 101 | 96.2 | 100 | 87.5 | 97.3 | 95.1 | 101 | 96.4 | 78.2 | 91.8 | 89.2 | 94.6 | 98.5 | growth at 10 µM (MDA-MB-468): 94.9%; growth at 10 µM (SNB-75): 92.2%; growth at 10 µM (MDA-MB-435): 95.5%
5 | CC1=C(C(=O)OCc2ccccc2)C(c2ccc3c(c2)OCO3)NC(=S)N1 (racemic) | 85.2 | 86.8 | 105 | 97.6 | 93.7 | 93.1 | 105 | 99.3 | 81.8 | 88.9 | 95.8 | 94.2 | 78.2 | 117 | 102 | 75.2 | 89.2 | 90.2 | 95.8 | 56.1 | growth at 10 µM (CCRF-CEM): 100%; growth at 10 µM (MDA-MB-435): 93.6%
